Converted amounts (≈) assume the structure as drawn. The source made the active and inactive calls. The calls are words filed in the database; no cut-off is given here.
Tests used:
[1] = tested on: Mycobacterium tuberculosis; assay: Antimycobacterial activity against Mycobacterium tuberculosis H37Rv grown in glycerol-alanine-salts media; type: functional
[2] = tested on: Mycobacterium tuberculosis; assay: Antimycobacterial activity against Mycobacterium tuberculosis H37Rv grown in iron-deficient glycerol-alanine-salts media; type: functional
Bacillus subtilis [3] = assay: Antibacterial activity against Bacillus subtilis ATCC 6633 at 50 uL of 2 mM solution of compound in 1:9 DMSO/MeOH after 24 hrs by agar diffusion method; type: functional
Procedure, shortened: (§1)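 Agar diffusion assay against representative Gram-positive and Gram-negative bacteria and Mycobacterium vaccae; the read-out is the diameter of the inhibition zone around the applied compound, measured in mm.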

Bacillus subtilis [4] = assay: Antibacterial activity against Bacillus subtilis ATCC 6633 assessed as clear inhibition zone at 50 uL of 2 mM solution of compound in 1:9 DMSO/MeOH after 24 hrs by agar diffusion method; type: functional; procedure, shortened: as §1
Staphylococcus aureus [5] = assay: Antibacterial activity against Staphylococcus aureus SG 511 at 50 uL of 2 mM solution of compound in 1:9 DMSO/MeOH after 24 hrs by agar diffusion method; type: functional; procedure, shortened: as §1
Staphylococcus aureus [6] = assay: Antibacterial activity against Staphylococcus aureus SG 511 assessed as partial clear inhibition zone at 50 uL of 2 mM solution of compound in 1:9 DMSO/MeOH after 24 hrs by agar diffusion method; type: functional; procedure, shortened: as §1
Staphylococcus aureus [7] = assay: Antibacterial activity against methicillin-resistant Staphylococcus aureus 134/93 at 50 uL of 2 mM solution of compound in 1:9 DMSO/MeOH after 24 hrs by agar diffusion method; type: functional
Procedure, shortened: (§2)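 Agar diffusion screen; read-out is the diameter of the inhibition zone, in mm.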

Escherichia coli = assay: Antibacterial activity against Escherichia coli SG 458 at 50 uL of 2 mM solution of compound in 1:9 DMSO/MeOH after 24 hrs by agar diffusion method; type: functional; procedure, shortened: as §1
Pseudomonas aeruginosa [8] = assay: Antibacterial activity against Pseudomonas aeruginosa SG 137 at 50 uL of 2 mM solution of compound in 1:9 DMSO/MeOH after 24 hrs by agar diffusion method; type: functional; procedure, shortened: as §1
Pseudomonas aeruginosa [9] = assay: Antibacterial activity against Pseudomonas aeruginosa K799/61 at 50 uL of 2 mM solution of compound in 1:9 DMSO/MeOH after 24 hrs by agar diffusion method; type: functional; procedure, shortened: as §1
Mycolicibacterium vaccae [10] = assay: Antimycobacterial activity against Mycobacterium vaccae IMET 10670 at 50 uL of 2 mM solution of compound in 1:9 DMSO/MeOH after 24 hrs by agar diffusion method; type: functional; procedure, shortened: as §1
Mycolicibacterium vaccae [11] = assay: Antimycobacterial activity against Mycobacterium vaccae IMET 10670 assessed as partial clear inhibition zone at 50 uL of 2 mM solution of compound in 1:9 DMSO/MeOH after 24 hrs by agar diffusion method; type: functional; procedure, shortened: as §1
Staphylococcus aureus [12] = assay: Antibacterial activity against methicillin-sensitive Staphylococcus aureus ATCC 29213; type: functional
Staphylococcus aureus [13] = assay: Antibacterial activity against methicillin-resistant Staphylococcus aureus ATCC 700699; type: functional
Enterococcus faecalis [14] = assay: Antibacterial activity against vancomycin-resistant Enterococcus faecalis 1528 at 50 uL of 2 mM solution of compound in 1:9 DMSO/MeOH after 24 hrs by agar diffusion method; type: functional; procedure, shortened: as §2
Staphylococcus aureus [15] = assay: Antibacterial activity against methicillin-resistant Staphylococcus aureus ATCC 700699 in presence of 50% mouse serum; type: functional
Procedure, shortened: (§3)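 MIC assay run with 50% mouse or human serum added to gauge protein-binding effect. Fold shift is calculated as the MIC with serum over the MIC without serum.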

Staphylococcus aureus [16] = assay: Antibacterial activity against methicillin-resistant Staphylococcus aureus ATCC 700699 in presence of 50% human serum; type: functional; procedure, shortened: as §3
Staphylococcus aureus [17] = assay: Ratio of MIC methicillin-resistant Staphylococcus aureus ATCC 700699 in presence of 50% mouse serum to MIC for […]; type: functional; procedure, shortened: as §3
Staphylococcus aureus [18] = assay: Ratio of MIC methicillin-resistant Staphylococcus aureus ATCC 700699 in presence of 50% human serum to MIC for […]; type: functional; procedure, shortened: as §3
[19] = Cytotoxicity against human HepG2 cells; type: cell-based
Bacillus subtilis [20] = assay: Antibacterial activity against Bacillus subtilis ATCC 6633 assessed as partial clear inhibition zone at 50 uL of 2 mM solution of compound in 1:9 DMSO/MeOH after 24 hrs by agar diffusion method; type: functional; procedure, shortened: as §1
Staphylococcus aureus [21] = assay: Antibacterial activity against Staphylococcus aureus SG 511 assessed as clear inhibition zone at 50 uL of 2 mM solution of compound in 1:9 DMSO/MeOH after 24 hrs by agar diffusion method; type: functional; procedure, shortened: as §1
Staphylococcus aureus [22] = assay: Antibacterial activity against methicillin-resistant Staphylococcus aureus 134/93 assessed as clear inhibition zone at 50 uL of 2 mM solution of compound in 1:9 DMSO/MeOH after 24 hrs by agar diffusion method; type: functional; procedure, shortened: as §2
Enterococcus faecalis [23] = assay: Antibacterial activity against vancomycin-resistant Enterococcus faecalis 1528 assessed as unclear inhibition zone at 50 uL of 2 mM solution of compound in 1:9 DMSO/MeOH after 24 hrs by agar diffusion method; type: functional; procedure, shortened: as §2
Pseudomonas aeruginosa [24] = assay: Antibacterial activity against Pseudomonas aeruginosa K799/61 assessed as clear inhibition zone at 50 uL of 2 mM solution of compound in 1:9 DMSO/MeOH after 24 hrs by agar diffusion method; type: functional, organism-based; procedure, shortened: as §1
Mycolicibacterium vaccae [25] = assay: Antimycobacterial activity against Mycobacterium vaccae IMET 10670 assessed as unclear inhibition zone at 50 uL of 2 mM solution of compound in 1:9 DMSO/MeOH after 24 hrs by agar diffusion method; type: functional; procedure, shortened: as §1
Enterococcus faecalis [26] = assay: Antibacterial activity against vancomycin-resistant Enterococcus faecalis 1528 assessed as partial clear inhibition zone at 50 uL of 2 mM solution of compound in 1:9 DMSO/MeOH after 24 hrs by agar diffusion method; type: functional; procedure, shortened: as §2

| Structure (SMILES) | MIC [1] [µM] | MIC [2] [µM] | diameter of the inhibition zone (DIZ) (Bacillus subtilis [3]) [mm] | diameter of the inhibition zone (DIZ) (Bacillus subtilis [4]) [mm] | diameter of the inhibition zone (DIZ) (Staphylococcus aureus [5]) [mm] | diameter of the inhibition zone (DIZ) (Staphylococcus aureus [7]) [mm] | diameter of the inhibition zone (DIZ) (Escherichia coli) [mm] | diameter of the inhibition zone (DIZ) (Pseudomonas aeruginosa [8]) [mm] | diameter of the inhibition zone (DIZ) (Pseudomonas aeruginosa [9]) [mm] | diameter of the inhibition zone (DIZ) (Mycolicibacterium vaccae [11]) [mm] | diameter of the inhibition zone (DIZ) (Enterococcus faecalis [14]) [mm] | other results |
| --- | --- | --- | --- | --- | --- | --- | --- | --- | --- | --- | --- | --- |
| CC(C)(C)OC(=O)N1OC2CCC1C21CCN(c2ccc(NC(=O)OCc3ccccc3)cc2F)CC1 (stereo not drawn) | > 128 | > 128 | – | – | – | – | – | – | – | – | – | – |
| CC(=O)NC[C@H]1CN(c2ccc(N3CCC4(CC3)C3CCC4N(C(=O)OC(C)(C)C)O3)c(F)c2)C(=O)O1 (stereo partly drawn) | 24.4 | 22 | 25 | 27 | 18 | 25 | 0 | 0 | 0 | 37 | 23 | diameter of the inhibition zone (DIZ) (Staphylococcus aureus [6]): 22 mm; diameter of the inhibition zone (DIZ) (Mycolicibacterium vaccae [10]): 24 mm; MIC (Staphylococcus aureus [12]): 64 µg/mL (≈ 123 µM); MIC (Staphylococcus aureus [13]): 16 µg/mL (≈ 30.9 µM); MIC (Staphylococcus aureus [15]): 32 µg/mL; MIC (Staphylococcus aureus [16]): 62 µg/mL; Ratio (Staphylococcus aureus [17]): 2; Ratio (Staphylococcus aureus [18]): 4; CC50 [19]: > 100 µM |
| CC(C)(C)OC(=O)N1OC2CCC1C21CCN(c2ccc(N3C[C@H](COS(C)(=O)=O)OC3=O)cc2F)CC1 (stereo partly drawn) | 118 | 67.4 | – | – | – | – | – | – | – | – | – | – |
| CC(C)(C)OC(=O)N1OC2CCC1C21CCN(c2ccc(N3C[C@H](CO)OC3=O)cc2F)CC1 (stereo partly drawn) | 97 | > 128 | 23.5 | 28 | 22 | 24 | 0 | 0 | 0 | 30 | 22 | diameter of the inhibition zone (DIZ) (Bacillus subtilis [20]): 30 mm; MIC (Staphylococcus aureus [12]): > 64 µg/mL; MIC (Staphylococcus aureus [13]): 32 µg/mL (≈ 67 µM); MIC (Staphylococcus aureus [15]): > 64 µg/mL; MIC (Staphylococcus aureus [16]): > 34 µg/mL; Ratio (Staphylococcus aureus [17]): >2; Ratio (Staphylococcus aureus [18]): >2; CC50 [19]: > 100 µM |
| CC(=O)NC[C@H]1CN(c2ccc(N3CCOCC3)c(F)c2)C(=O)O1 [LINEZOLID] | – | 0.4 | – | – | – | – | – | – | – | – | – | – |
| CC(C)(C)OC(=O)N1OC2CCC1C21CCN(c2ccc(N3C[C@H](CN)OC3=O)cc2F)CC1 (stereo partly drawn) | – | – | 12 | – | 10 | – | 10 | 0 | – | – | – | diameter of the inhibition zone (DIZ) (Staphylococcus aureus [21]): 13 mm; diameter of the inhibition zone (DIZ) (Staphylococcus aureus [22]): 14 mm; diameter of the inhibition zone (DIZ) (Enterococcus faecalis [23]): 14 mm; diameter of the inhibition zone (DIZ) (Pseudomonas aeruginosa [24]): Active; diameter of the inhibition zone (DIZ) (Mycolicibacterium vaccae [10]): 18 mm; diameter of the inhibition zone (DIZ) (Mycolicibacterium vaccae [25]): 25 mm |
| CC(=O)NC[C@H]1CN(c2ccc(N3CCC4(CC3)C(O)CCC4NC(=O)OC(C)(C)C)c(F)c2)C(=O)O1 (stereo partly drawn) | > 128 | > 128 | 14 | 19 | – | 14 | 0 | 0 | 0 | 13 | 15 | diameter of the inhibition zone (DIZ) (Staphylococcus aureus [6]): 16 mm; diameter of the inhibition zone (DIZ) (Staphylococcus aureus [22]): 18 mm; diameter of the inhibition zone (DIZ) (Enterococcus faecalis [26]): 18 mm |
| CC(C)(C)OC(=O)N1OC2CCC1C21CCN(c2ccc([N+](=O)[O-])cc2F)CC1 (stereo not drawn) | > 128 | > 128 | – | – | – | – | – | – | – | – | – | – |
| CCCC(=O)OC[C@H]1CN(c2ccc(N3CCC4(CC3)C3CCC4N(C(=O)OC(C)(C)C)O3)c(F)c2)C(=O)O1 (stereo partly drawn) | 19.2 | 29.2 | – | – | – | – | – | – | – | – | – | – |
| CC(C)(C)OC(=O)N1OC2CCC1C21CCN(c2ccc(N)cc2F)CC1 (stereo not drawn) | > 128 | > 128 | – | – | – | – | – | – | – | – | – | – |
